# Bioassay records: PubChem BioAssay, Johns Hopkins Ion Channel Center
# Hits are enriched below; roughly 3.5% of the tested compounds scored in any of these assays.
# MrgX1 ag – agonists of human MrgX1 receptor, primary screen, HEK293 cells, Fluo-4 calcium flux. Fluo-4 calcium fluorescence, agonist mode; stronger effect = higher value. B-score at 10 µM. 0.44% of 310,000 active. AID 588627, 2011;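 active means calcium response B-score plate-corrected fluorescence ratio at least 3 library SD, with starting fluorescence B-score inside 5 SD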
# Target sequence (Q96LB2 whole entry, looked up): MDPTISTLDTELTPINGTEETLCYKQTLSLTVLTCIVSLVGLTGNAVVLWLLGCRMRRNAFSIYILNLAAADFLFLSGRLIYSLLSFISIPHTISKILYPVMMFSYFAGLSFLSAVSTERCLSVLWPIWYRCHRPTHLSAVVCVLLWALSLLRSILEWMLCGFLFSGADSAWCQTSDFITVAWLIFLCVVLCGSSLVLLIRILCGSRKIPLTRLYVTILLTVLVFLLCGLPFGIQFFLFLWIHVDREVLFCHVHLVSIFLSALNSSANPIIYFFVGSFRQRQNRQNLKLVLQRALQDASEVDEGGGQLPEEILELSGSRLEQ
#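 Material: HEK293 cells stably expressing human MrgX1 receptor | Quantity: 15,000 cells per well | Times: Cells plated overnight, dye loaded 0.5 h 37 °C, 0.5 h room temperature | Measured by: Kinetic Fluo-4 NW fluorescence of intracellular calcium | Control set: Positive and negative controls per plate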
# RGS4 act – RGS4 potentiators or activators, primary screen, cell-based, HEK293 M3R inducible RGS4, calcium flux; carbachol calcium flux Fluo4; stronger effect = lower value; 0.92% of 310,000 active; AID 463111, 2010; B-score at 10 µM;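 active means B-score of the integrated calcium signal more than 4 SD below the library mean, with starting fluorescence not abnormally high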;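 further: negative B-score means reduced calcium response which marks RGS4 activation or potentiation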
#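 Material: M3R-expressing HEK293 line, RGS4 induced by doxycycline | Schedule: Overnight RGS4 induction, 30 min dye load 37 °C, 20 min compound RT | Measured by: Fluo4 fluorescence kinetic imaging of calcium | Read-out: Integrated calcium ratio converted to B score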
# MrgX1 antagonist – antagonists of human MrgX1 receptor, primary screen, HEK293 cells, Fluo-4 calcium flux | BAM8-22 antagonism; stronger effect = lower value | 1.3% of 310,000 active | Mas-related G-protein coupled receptor member X1 (Homo sapiens), Q96LB2 | AID 588676, 2011 | B-score at 10 µM;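 active means calcium-response B-score plate-corrected more than 3 library SD below zero, starting fluorescence within 5 deviations, no agonist response on first addition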;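 further: peak minus trough fluorescence over baseline after final BAM8-22 challenge near maximal dose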
# MrgX1 PAM – positive allosteric modulators of MrgX1, primary screen, HEK293 cells, Fluo-4 calcium flux; B-score at 10 µM; Mas-related G-protein coupled receptor member X1 (Homo sapiens), Q96LB2; FDSS; stronger effect = higher value; 0.63% of 310,000 active;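 active means plate-corrected calcium response at least 3 library SD above typical, normal starting fluorescence, not activating the receptor alone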;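 further: compound read alongside a low EC10 to EC30 dose of BAM8-22 agonist; peak minus trough fluorescence over baseline measured at the second addition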
# RGS4 block – RGS4 inhibitors, primary screen, cell-based, HEK293 M3R inducible RGS4, calcium flux | Regulator of G-protein signaling 4 (Homo sapiens), P49798 | Fluo-4 calcium flux; stronger effect = higher value; triggered by carbachol at its EC20 | B-score at 10 µM | 0.45% of 310,000 active | AID 463165, 2010;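 active means B-score, a plate-corrected calcium signal, over three deviations above library mean, with baseline fluorescence within five deviations of library mean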;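 further: RGS4 expression induced by doxycycline in cells with stable M3 receptor; B-score is computed from the integrated fluorescence ratio over baseline after carbachol; higher B-score means a larger calcium signal and so more RGS4 inhibition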
# Target sequence (P49798 whole entry, looked up): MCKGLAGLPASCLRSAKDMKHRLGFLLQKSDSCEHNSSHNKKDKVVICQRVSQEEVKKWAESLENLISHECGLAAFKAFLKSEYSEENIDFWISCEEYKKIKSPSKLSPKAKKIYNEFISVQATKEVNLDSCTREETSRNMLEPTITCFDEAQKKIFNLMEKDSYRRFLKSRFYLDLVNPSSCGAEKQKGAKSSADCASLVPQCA
# Active calls of the source: *; i = inactive; · = no result shown.
SMILES,MrgX1 ag,RGS4 act,MrgX1 antagonist,MrgX1 PAM,RGS4 block
COc1ccc(/C=C2\SC(=S)N(C(C(=O)O)c3ccccc3)C2=O)c(OC)c1 (configuration not stated),i,i,-5.2*,i,i
CSc1nc2sc3c(c2c(=O)n1C1CCCCC1)CCN(C)C3,i,i,i,i,i
COc1ccc(OCC(O)CNC(=O)c2sccc2Cl)cc1 (configuration not stated),i,i,i,i,i
Cc1ccc(-c2nc(C(=O)NCC3CCCO3)cc3c2[nH]c2ccccc23)cc1 (configuration not stated),i,-7*,i,i,i
O=C(CSc1nnc(NC(=O)C2CC(=O)N(c3ccc(F)cc3)C2)s1)NCc1ccco1 (configuration not stated),i,i,i,i,i
Cc1ccsc1CN(C)CC(=O)Nc1ccc([N+](=O)[O-])cc1Cl,i,-8.5*,i,i,i
Cc1cccn2c(=O)c(/C=C(\C#N)C(N)=O)c(N3CCN(Cc4ccc5c(c4)OCO5)CC3)nc12,i,-8.5*,i,i,i
COc1ccc(NC(=O)CSc2nnc(CNC(=O)COc3ccc(Cl)cc3)o2)cc1,i,i,i,i,i
Cc1cccn2c(=O)nc(SCC(=O)NC3CCCC3)nc12,i,i,i,i,i
Cc1cc(N2CC(C)OC(C)C2)nc(C(C)C)n1 (configuration not stated),i,i,i,i,i
CC(CCc1ccccc1)NC(=O)COc1cc(F)ccc1[N+](=O)[O-] (configuration not stated),i,i,i,8.3*,i
CCCn1c(N)c(C(=O)COC(=O)CCNS(=O)(=O)c2ccccc2F)c(=O)[nH]c1=O,i,i,i,i,i
CCC(=O)Oc1ccc2c(C)cc(=O)oc2c1C(=O)CC,i,i,i,6.9*,i
CCOC(=O)C1CCN(CC(O)COCc2ccccc2)CC1 (configuration not stated),i,i,i,i,i
NS(=O)(=O)c1cccc(NC(=O)COC(=O)C2CCCCC2)c1,i,i,i,i,i
CC(C)CN1CCNC(=O)C1CC(=O)NCCCN1CCCc2ccccc21 (configuration not stated),i,i,i,i,i
CC(c1ccccc1)N1C(=O)c2ccc(C(=O)Nc3ccc(Br)cc3C(=O)O)cc2C1=O (configuration not stated),i,i,-11*,i,i
Cc1occc1C(=O)NC(C)C1CCCO1 (configuration not stated),i,i,-9.3*,i,i
O=C1NCC(c2ccccc2)C1C(=O)N/N=C/c1ccc(Cl)s1 (configuration not stated),31*,i,i,i,i
CCOc1ccc(NS(=O)(=O)c2ccc(C(=O)NCC(c3cccs3)N3CCOCC3)cc2)cc1 (configuration not stated),i,i,-6.5*,i,i
Cc1cccc(N2CCN(C(=O)COc3cc(=O)n(C)c4ccccc34)CC2)c1C,i,i,i,i,i
Cc1c(NC(=O)C2CCCN(S(=O)(=O)c3cnc[nH]3)C2)c(=O)n(-c2ccccc2)n1C (configuration not stated),i,i,-7.3*,i,i
CCN(CC)CCCN1C=C2C(=O)C(C)(OC(=O)CCC(=O)OC)C(=O)C=C2C=C1C1CC1 (configuration not stated),i,i,-5.5*,i,i
Cc1ccc(-n2nc(C)c(/C=N/NC(=O)c3cccnc3)c2Cl)cc1,i,i,-4.8*,i,i
O=C(COc1ccc(S(=O)(=O)NC2CCCCC2)cc1)NCc1cccnc1,i,i,i,i,i
SMILES,MrgX1 ag,RGS4 act,MrgX1 antagonist,MrgX1 PAM,RGS4 block
Clc1ccc(-c2nnc(Sc3nc4ccccc4o3)c3ccccc23)cc1,i,i,i,i,i
COc1ccc2cc(-c3[nH]ncc3CN3C[C@@H]4CCC[C@H]3C4)ccc2c1,i,i,i,i,i
Cc1ccc(/C=C2\S/C(=N/S(=O)(=O)c3cccs3)NC2=O)cc1,i,i,i,14*,i
CCN(CC)c1ccc(/C=C2\SC(N)=NC2=O)cc1,33*,i,i,i,i
CC(C)c1ccccc1OCCCCCN1CCOCC1,i,-7.4*,i,i,i
Cc1ccc(-c2csc(Nc3ccc(C(=O)O)cc3)[n+]2Cc2ccccc2)cc1,i,i,i,9.1*,i
CC1Cc2ccccc2N1C(=O)c1ccc(N2CCCC2)c([N+](=O)[O-])c1 (configuration not stated),i,i,i,i,i
CN(CCCN1CCCCC1)C(=O)c1cc(COc2ccc(F)cc2F)on1,i,i,-7.3*,i,i
CCCc1cc(C(=O)Nc2ccc(C(=O)c3ccc(C)cc3)cc2)n(C)n1,i,-7.4*,i,i,i
COc1ccccc1NC(=O)Nc1nnc(CC(=O)Nc2cccc(C)c2)s1,i,i,i,i,i
CC(CN1CCCCC1)C(=O)NNC(=O)C12CC3CC(CC(C3)C1)C2 (configuration not stated),i,i,i,7.6*,i
COc1ccc(C)c2sc(NC(=O)CCS(=O)(=O)c3ccccc3)nc12,i,i,i,i,i
COc1ccc(NC(=O)/C=C/C(=O)O)c([N+](=O)[O-])c1,i,i,i,13*,i
CC(C)CNS(=O)(=O)c1cc(C(=O)OCC(=O)N2CCOCC2)c(Cl)cc1Cl,i,i,i,i,i
Oc1ccc2ccccc2c1CN1CCN(c2ccccc2F)CC1,·,i,·,·,i
